# Measured values as given in ChEMBL document CHEMBL4825756, “New Design Rules for Developing Potent Cell-Active Inhibitors of the Nucleosome Remodeling Factor (NURF) via BPTF Bromodomain Inhibition” (J Med Chem, 2021).
# Active and inactive are the calls of the source. No cut-off for these calls is given here.
# Tests used:
# [1] = molecular target: T1, Bromodomain-containing protein 4 (Homo sapiens, UniProt O60885); assay: Inhibition of HIS9-tagged BRD4 (unknown origin) expressed in Escherichia coli BL21 (DE3) cells incubated for 30 mins by AlphaScreen assay
# [2] = molecular target: T2, Bromodomain-containing protein 9 (Homo sapiens, UniProt Q9H8M2); assay: Binding affinity to BRD9 (unknown origin) by BROMOscan method
# T2 sequence (Q9H8M2 whole entry): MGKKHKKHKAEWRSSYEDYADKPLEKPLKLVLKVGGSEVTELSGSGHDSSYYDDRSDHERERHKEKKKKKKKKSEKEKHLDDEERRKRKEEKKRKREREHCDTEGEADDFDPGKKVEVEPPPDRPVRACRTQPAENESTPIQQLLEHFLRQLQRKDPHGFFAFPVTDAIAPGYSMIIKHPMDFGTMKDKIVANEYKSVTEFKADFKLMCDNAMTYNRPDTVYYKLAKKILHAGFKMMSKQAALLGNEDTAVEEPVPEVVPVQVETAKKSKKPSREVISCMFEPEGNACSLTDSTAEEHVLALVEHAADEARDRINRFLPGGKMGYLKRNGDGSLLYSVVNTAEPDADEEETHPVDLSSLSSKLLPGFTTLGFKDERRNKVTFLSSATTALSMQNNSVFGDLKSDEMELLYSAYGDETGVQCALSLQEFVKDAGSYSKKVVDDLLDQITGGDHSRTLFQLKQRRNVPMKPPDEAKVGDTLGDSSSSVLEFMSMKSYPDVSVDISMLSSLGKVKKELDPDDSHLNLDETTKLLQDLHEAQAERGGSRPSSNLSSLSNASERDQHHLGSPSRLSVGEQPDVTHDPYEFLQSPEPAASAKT
# [3] = molecular target: T3, Histone acetyltransferase KAT2B (Homo sapiens, UniProt Q92831); assay: Binding affinity to PCAF (unknown origin) by BROMOscan method
# Target sequence in this assay (Q92831 whole entry): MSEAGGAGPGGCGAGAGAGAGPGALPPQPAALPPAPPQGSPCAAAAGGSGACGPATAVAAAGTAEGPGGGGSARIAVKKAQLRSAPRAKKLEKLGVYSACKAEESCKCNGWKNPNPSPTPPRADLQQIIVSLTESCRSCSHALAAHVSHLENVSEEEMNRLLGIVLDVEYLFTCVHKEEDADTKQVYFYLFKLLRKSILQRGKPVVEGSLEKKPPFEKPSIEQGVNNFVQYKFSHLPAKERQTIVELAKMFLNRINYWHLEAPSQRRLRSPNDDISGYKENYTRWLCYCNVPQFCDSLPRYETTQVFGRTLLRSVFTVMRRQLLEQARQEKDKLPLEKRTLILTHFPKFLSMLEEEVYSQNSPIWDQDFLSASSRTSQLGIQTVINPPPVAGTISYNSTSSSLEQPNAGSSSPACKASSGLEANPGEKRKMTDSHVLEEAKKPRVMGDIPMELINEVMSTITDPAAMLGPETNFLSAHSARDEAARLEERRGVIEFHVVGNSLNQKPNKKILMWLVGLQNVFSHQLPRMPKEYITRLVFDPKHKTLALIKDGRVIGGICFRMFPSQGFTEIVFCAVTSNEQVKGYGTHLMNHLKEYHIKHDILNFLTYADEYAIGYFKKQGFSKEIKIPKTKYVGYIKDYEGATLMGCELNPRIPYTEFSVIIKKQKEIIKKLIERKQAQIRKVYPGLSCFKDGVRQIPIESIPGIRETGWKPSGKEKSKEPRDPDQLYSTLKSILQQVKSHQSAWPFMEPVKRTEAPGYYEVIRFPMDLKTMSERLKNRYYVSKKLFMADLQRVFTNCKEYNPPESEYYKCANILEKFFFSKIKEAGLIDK
# EpH4 [4] = assay: Upregulation of sfn mRNA in mouse EpH4 cells at 5 uM after 24 hrs by qRT-PCR analysis; type: functional, cell-based
# How it was run: (§1)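 Murine Eph4 mammary epithelial cells were treated at 5 μM for 24 h and harvested in trizol. Transcripts were quantified by SYBR Green qPCR. Group differences were tested by one-way ANOVA at p<0.05.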
# EpH4 [5] = assay: Upregulation of Myc mRNA in mouse EpH4 cells at 5 uM after 24 hrs by qRT-PCR analysis; type: functional, cell-based; how it was run: as §1
# EpH4 [6] = assay: Upregulation of sprr1a mRNA in mouse EpH4 cells at 5 uM after 24 hrs by qRT-PCR analysis; type: functional, cell-based; how it was run: as §1
# 4T1 [7] = assay: Growth inhibition of mouse 4T1 cells assessed as reduction cell viability 5 to 15 uM in presence of doxorubicin incubated for 4 days by MTS assay relative to control; type: functional, cell-based; conditions: dose 5-15 µM, time 4.0 day
# How it was run: (§2)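 Mouse 4T1 breast cancer cells in DMEM with 10% FBS, 2 mM glutamine and penicillin-streptomycin, 4000 cells/well, adhered overnight. Three inhibitor doses, chosen from toxicity curves, given for 4 days alone or with 50 nM doxorubicin, also in shRNA BPTF-knockdown cells. MTS absorbance read at 490 nm; fraction survival scaled to untreated cells (1.0) and blank (0.0); N=3, mean ± SEM.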
# [8] = molecular target: Nucleosome-remodeling factor subunit BPTF (Homo sapiens, UniProt Q12830); assay: Binding affinity to 5FW-labeled BPTF (unknown origin) expressed in Escherichia coli BL21 (DE3) cells by PrOF NMR analysis
# 4T1 [9] = assay: Growth inhibition of mouse 4T1 cells BPTF knock down assessed as reduction cell viability 15 uM in presence of doxorubicin incubated for 4 days by MTS assay relative to control; type: functional, cell-based; conditions: time 4.0 day
# How it was run: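 4T1 cells with shRNA BPTF knockdown, grown in DMEM with 10% FBS, 2 mM glutamine and pen-strep, were seeded at 4000/well and allowed to adhere overnight. They were treated 4 days in complete medium with one of three inhibitor doses chosen from toxicity curves, combined with 50 nM doxorubicin. MTS absorbance was read at 490 nm. Fraction survival was set against untreated cells (1.0) and blank (0.0).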
# [10] = molecular target: Histone acetyltransferase KAT2A (Homo sapiens) (UniProt Q92830); assay: Inhibition of GCN5L2 (unknown origin) at 140 nM by BROMOscan method relative to control
# Chain of Histone acetyltransferase KAT2A (Homo sapiens) (Q92830 2-837 limits assumed): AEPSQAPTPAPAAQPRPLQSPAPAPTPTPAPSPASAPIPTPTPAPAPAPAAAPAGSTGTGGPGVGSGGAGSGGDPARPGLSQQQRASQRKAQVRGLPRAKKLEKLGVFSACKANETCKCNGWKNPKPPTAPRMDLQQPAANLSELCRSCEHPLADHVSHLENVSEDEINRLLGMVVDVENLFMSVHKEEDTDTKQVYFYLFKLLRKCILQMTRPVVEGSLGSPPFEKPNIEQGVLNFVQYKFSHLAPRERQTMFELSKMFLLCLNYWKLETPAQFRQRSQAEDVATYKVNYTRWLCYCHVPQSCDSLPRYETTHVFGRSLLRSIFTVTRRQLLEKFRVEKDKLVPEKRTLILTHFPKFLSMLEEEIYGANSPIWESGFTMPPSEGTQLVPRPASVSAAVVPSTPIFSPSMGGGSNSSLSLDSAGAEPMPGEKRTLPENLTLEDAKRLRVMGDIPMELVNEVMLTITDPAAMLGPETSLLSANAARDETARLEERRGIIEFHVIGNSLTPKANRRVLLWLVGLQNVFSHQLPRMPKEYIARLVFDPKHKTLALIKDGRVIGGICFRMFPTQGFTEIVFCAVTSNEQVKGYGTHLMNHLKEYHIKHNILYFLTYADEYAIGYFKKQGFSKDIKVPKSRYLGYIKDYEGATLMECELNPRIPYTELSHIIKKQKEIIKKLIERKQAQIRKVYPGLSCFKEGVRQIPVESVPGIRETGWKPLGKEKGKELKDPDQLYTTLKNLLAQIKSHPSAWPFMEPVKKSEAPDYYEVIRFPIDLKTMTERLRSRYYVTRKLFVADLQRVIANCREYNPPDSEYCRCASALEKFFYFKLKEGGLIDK
# [11] = molecular target: Chromatin remodeling regulator CECR2 (Homo sapiens) (UniProt Q9BXF3); assay: Inhibition of CECR2 (unknown origin) at 140 nM by BROMOscan method relative to control
# Chain of Chromatin remodeling regulator CECR2 (Homo sapiens) (Q9BXF3 whole entry, looked up): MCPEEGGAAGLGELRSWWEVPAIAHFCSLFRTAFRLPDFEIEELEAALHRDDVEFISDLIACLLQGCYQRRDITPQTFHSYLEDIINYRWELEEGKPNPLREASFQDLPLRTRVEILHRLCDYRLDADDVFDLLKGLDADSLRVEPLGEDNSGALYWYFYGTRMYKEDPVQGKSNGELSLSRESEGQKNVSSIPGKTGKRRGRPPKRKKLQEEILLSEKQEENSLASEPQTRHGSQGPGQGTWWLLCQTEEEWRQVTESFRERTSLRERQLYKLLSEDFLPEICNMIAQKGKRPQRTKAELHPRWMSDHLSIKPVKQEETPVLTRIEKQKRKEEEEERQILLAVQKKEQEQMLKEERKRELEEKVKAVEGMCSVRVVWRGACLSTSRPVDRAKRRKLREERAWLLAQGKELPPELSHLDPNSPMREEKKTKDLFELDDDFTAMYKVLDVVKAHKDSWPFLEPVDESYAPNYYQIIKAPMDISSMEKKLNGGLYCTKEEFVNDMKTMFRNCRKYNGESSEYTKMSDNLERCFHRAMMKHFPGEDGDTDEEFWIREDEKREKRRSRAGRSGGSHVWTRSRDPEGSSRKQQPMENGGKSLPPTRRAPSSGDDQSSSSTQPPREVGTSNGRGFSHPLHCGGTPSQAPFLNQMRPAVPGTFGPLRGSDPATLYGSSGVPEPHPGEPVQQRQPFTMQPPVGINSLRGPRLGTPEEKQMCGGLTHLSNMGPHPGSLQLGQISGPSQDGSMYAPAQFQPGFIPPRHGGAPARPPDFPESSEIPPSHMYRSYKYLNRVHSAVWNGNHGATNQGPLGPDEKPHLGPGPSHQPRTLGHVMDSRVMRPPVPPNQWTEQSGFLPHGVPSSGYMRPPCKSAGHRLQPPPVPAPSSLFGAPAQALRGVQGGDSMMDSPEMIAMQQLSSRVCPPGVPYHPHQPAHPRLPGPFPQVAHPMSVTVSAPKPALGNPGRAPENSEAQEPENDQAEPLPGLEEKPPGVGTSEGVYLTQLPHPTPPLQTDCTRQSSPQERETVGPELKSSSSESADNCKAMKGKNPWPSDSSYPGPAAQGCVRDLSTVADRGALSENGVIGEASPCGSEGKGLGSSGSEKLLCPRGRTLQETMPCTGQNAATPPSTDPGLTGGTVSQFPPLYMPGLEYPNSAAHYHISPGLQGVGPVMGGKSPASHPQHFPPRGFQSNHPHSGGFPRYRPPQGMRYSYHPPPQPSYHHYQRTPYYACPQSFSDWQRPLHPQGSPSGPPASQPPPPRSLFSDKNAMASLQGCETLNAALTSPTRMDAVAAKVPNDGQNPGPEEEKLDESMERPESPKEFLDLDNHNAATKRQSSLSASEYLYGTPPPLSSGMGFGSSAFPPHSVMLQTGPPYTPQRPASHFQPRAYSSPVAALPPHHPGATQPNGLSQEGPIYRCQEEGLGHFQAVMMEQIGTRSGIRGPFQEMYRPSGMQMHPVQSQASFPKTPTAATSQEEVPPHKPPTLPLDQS
# 4T1 [12] = assay: Growth inhibition of mouse 4T1 cells assessed as reduction cell viability 2.5 to 8 uM in presence of doxorubicin incubated for 4 days by MTS assay relative to control; type: functional, cell-based; conditions: dose 2.5-8 µM, time 4.0 day; how it was run: as §2
# [13] = molecular target: T3, Histone acetyltransferase KAT2B; assay: Binding affinity to 5FW-labeled PCAF (unknown origin) expressed in Escherichia coli BL21 (DE3) cells at 7.4 to 200 uM by PrOF NMR analysis; conditions: dose 7.4-200 µM
# How it was run: (§3)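 Protein-observed 19F NMR with 5-fluorotryptophan-labelled protein. Each ligand is titrated and the change in chemical shift relative to a control sample is plotted against ligand concentration to give a binding isotherm. Kd is taken from a fit to the quadratic binding equation, which uses total ligand and total protein concentrations.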
# Target sequence in this assay (Q92831 whole entry, looked up): as the sequence (Q92831 whole entry) above
# [14] = molecular target: T1, Bromodomain-containing protein 4; assay: Binding affinity to BRD4 BD1 (unknown origin) by BROMOscan method
# [15] = molecular target: Chromatin remodeling regulator CECR2 (Homo sapiens) (UniProt Q9BXF3); assay: Binding affinity to 5FW-labeled CECR2 (unknown origin) expressed in Escherichia coli BL21 (DE3) cells at 7.4 to 200 uM by PrOF NMR analysis; conditions: dose 7.4-200 µM; how it was run: as §3
smiles,measurement,setting,value
CC(C)n1ncc(Nc2ccc(CN)cc2)c(Cl)c1=O,IC50,[1],Not Active
CN(C)CCCc1ccc(Nc2cnn(C)c(=O)c2Cl)cc1,Kd,[2],230 nM
same,Kd,[3],370 nM
CN(C)CCc1ccc(Nc2cnn(C)c(=O)c2Cl)cc1,Activity,EpH4 [4],Active
same,Activity,EpH4 [5],inactive
same,Activity,EpH4 [6],inactive
same,growth inhibition (GI),4T1 [7],Active
CN(C)CCCOc1ccc(-c2cc(NCCCn3cccn3)nc(S(C)(=O)=O)n2)cc1,Kd,[8],120000 nM
COC(=O)c1cccc(NC(=O)N[C@H]2CCN(c3ccnc(Nc4ccc(F)cc4)n3)C2)c1,Activity,EpH4 [4],inactive
same,Activity,EpH4 [5],inactive
same,growth inhibition (GI),4T1 [9],Active
same,Activity,EpH4 [6],inactive
Cn1ncc(Nc2ccc(CCN)cc2)c(Cl)c1=O,inhibition,[10],Active
same,inhibition,[11],Active
same,growth inhibition (GI),4T1 [12],Active
same,Activity,[13],Active
same,Kd,[14],2200 nM
same,IC50,[1]; read-out: IC50,31000 nM
same,Activity,[15],Active
Cn1ncc(Nc2ccc(CCN)cc2)c(Br)c1=O,Kd,[2],0.24 nM
same,Kd,[3],14 nM
